# This is a sample that favours compounds with a hit; in the whole collection about 3% have one here.
# S1P3 agonist = activates the human S1P3 receptor | S1P3 NFAT-BLA reporter cells, agonism, FRET ratio; relative to 1 µM S1P, basal subtracted | activation, % at 4.5 µM | 60,000 compounds, 0.1% hits;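 active means activation above the screen-wide mean plus 3 SD, cut at about 4.5% in these data, passing the limit was not always enough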
#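 Assay system: stable CHO line with human S1P3, Gα16, NFAT-BLA reporter; Detection: FRET β-lactamase substrate fluorescence, excitation 405 nm, 460/535 nm emission ratio, background-subtracted; Read-out: percent activation versus median 1 µM S1P response, basal-subtracted, per plate; Incubation: cells plated overnight, compound 4 h 37 °C, substrate 2 h RT.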
# HTR1A agonist = activates the human 5-HT1a serotonin receptor; 65,000 compounds, 0.56% hits; activation, % at 10 µM; CHO 5-HT1a Ga15 NFAT-bla reporter, FRET ratio; 0% basal, 100% maximal reference agonist;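 active means activation above the screen-wide mean activation plus 3 SD, cut at about 19% in these data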;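 further: 0% = DMSO wells and 100% = 5-CT at EC100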
# Target sequence (P08908 whole entry, looked up): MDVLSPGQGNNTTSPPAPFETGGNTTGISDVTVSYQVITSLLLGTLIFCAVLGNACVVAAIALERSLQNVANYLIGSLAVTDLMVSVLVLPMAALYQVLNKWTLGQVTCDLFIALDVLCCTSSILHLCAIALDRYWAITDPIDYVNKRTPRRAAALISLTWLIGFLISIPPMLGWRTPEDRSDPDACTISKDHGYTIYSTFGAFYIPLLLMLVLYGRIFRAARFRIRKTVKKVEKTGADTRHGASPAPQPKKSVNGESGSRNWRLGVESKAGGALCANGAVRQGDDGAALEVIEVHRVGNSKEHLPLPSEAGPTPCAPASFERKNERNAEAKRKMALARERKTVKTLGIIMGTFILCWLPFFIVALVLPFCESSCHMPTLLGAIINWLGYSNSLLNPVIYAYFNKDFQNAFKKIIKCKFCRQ
# S1P1 ag-PAM = S1P1 (human) agonism or agonism potentiation | P21453 | S1P1 CRE-bla cells, forskolin, beta-lactamase FRET, potentiator mode; S1P1 agonist co-added at EC20, 2 nM; 100% = saturating reference agonist, 0% = basal | activation, % at 9.5 µM | 56,000 compounds, 0.57% hits;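 active means activation above a cutoff set at the mean activation of all tested compounds plus 3 SD, cut at about 54% in these data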;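 further: forskolin at 4 µM as EC80 and the EC20 agonist is SEW2871; 100% = SEW2871 at its EC100 plus forskolin at EC80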
# 5HT1E antag = 5-HT1E (human) receptor antagonism. P28566. CHO 5-HT1E Ga15 NFAT-bla reporter, FRET, antagonist. inhibition, % at 6 µM. 65,000 compounds, 0.99% hits. AID 571;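 active means inhibition above a set limit, the mean inhibition across every tested compound plus 3 SD, cut at about 29% in these data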;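 further: signal is the 460 over 535 nm emission ratio of beta-lactamase substrate; 0% = agonist plus DMSO wells and 100% = wells without agonist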
# 5HT1E ag = agonists of human 5-HT1E serotonin receptor. P28566. CHO 5-HT1E Ga15 NFAT-bla reporter, FRET; 0% DMSO wells, 100% control agonist wells. activation, % at 6 µM. 65,000 compounds, 0.69% hits. AID 574;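 active means activation above a set limit, the screen-wide mean activation plus 3 SD, cut at about 8.5% in these data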;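 further: 100% = positive control agonist at 1 µM giving full maximal response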
# 5HT1a antag = blocks the human serotonin 5-HT1a receptor. P08908. CHO 5-HT1a Ga15 NFAT-bla reporter, antagonist mode. inhibition, % at 10 µM. 62,000 compounds, 0.68% hits. AID 612;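 active means inhibition above the mean of all tested compounds plus 3 SD, cut at about 43% in these data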;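 further: receptor stimulated by 5-CT agonist at 100 nM near EC80; beta-lactamase reporter measured by ratiometric fluorescence of a cleavable substrate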
# The depositor's hits bear a star; · = not tested or not shown.
SMILES,S1P3 agonist,HTR1A agonist,S1P1 ag-PAM,5HT1E antag,5HT1E ag,5HT1a antag
Cn1c(=O)c2c(nc(CN3CCc4ccccc4C3)n2CC(=O)c2ccccc2)n(C)c1=O,-1,0,-5,5,1,7
COc1ccc(N2CCN(CCNC(=O)c3cccn4c(=O)c5ccc(Cl)cc5nc34)CC2)cc1,·,0,·,-1,0,-2
COc1ccccc1C(=O)NC(=Nc1nc2ccccc2o1)NC(=O)c1ccccc1OC,-2,0,-15,41*,0,·
O=C(N1CCOCC1)N(CCN1CCOCC1)Cc1cccc(Cl)c1,0,-2,14,-14,1,1
COc1cccc(-n2c(SCC(=O)NC(C)(C)C)nnc2-c2ccoc2C)c1,-1,-1,3,3,0,1
CCOc1ccc(C(=O)Nc2ccc(Cl)cn2)cc1Cl,-1,0,73*,-1,1,10
Cc1cc(C(=O)Nc2c(F)cc(F)cc2Br)no1,-1,0,9,-2,0,4
CCOC(=O)CC(=O)CSc1[nH]c(=O)cc(C)c1C#N,-2,0,-3,2,0,·
Cc1cccn2c(=O)c3cc(C(=O)NC(C)c4ccccc4)c(=N)n(CCCn4ccnc4)c3nc12 (stereo not drawn),4.7*,16,-497,-21,5,-66
O=C(NCCCN1CCN(c2cccc(Cl)c2)CC1)c1ccc(N2CCCC2=O)cc1,·,15,·,-6,8,46*
COc1ccc(C2(O)CCN(CCCCOc3ccccc3)CC2)cc1,0,-1,2,4,0,67*
COc1cccc(OC)c1OCCCCN1CCCC1,0,-2,-2,-1,1,-10
CC(C)(C)S(=O)(=O)c1c(C(=O)O)cccc1C(=O)O,-1,0,13,2,-1,-10
Cn1c(=O)[nH]c(=O)c2c1nc(N1CCOCC1)n2CCSc1ncccn1,0,-1,-22,-6,0,-4
COc1cccc(C(c2nnnn2Cc2ccco2)N2CCN(c3cccc(C)c3C)CC2)c1OC (stereo not drawn),-1,3,4,-22,2,52*
C=Cn1ccnc1P(=S)(c1ccc2c(c1)c1ccccc1n2CC)c1nccn1C=C,·,0,·,-6,0,-4
CC(C)c1ccc2oc(-c3ccc(N)cc3)nc2c1,-2,0,54*,1,0,9
CCCC(=O)N1CCN(c2ccc(NC(=O)c3cc4ccccc4o3)cc2Cl)CC1,-1,-2,66*,44*,2,17
CC1Cc2cc(-c3csc(NC(=O)Cc4cccs4)n3)ccc2N1S(C)(=O)=O (stereo not drawn),-1,-1,57*,7,0,-8
Cc1cc(-c2cc(-c3ccc(Cl)cc3)nc(N)c2C#N)co1,8,41*,-87,-27,7,·
Cc1ccccc1CS(=O)(=O)CCC(=O)NCCCN1CCN(c2ccccc2F)CC1,-1,1,22,11,-1,11
Cc1cccnc1NCc1ccc(O)c2ncccc12,-1,0,7,51*,1,12
O=C1N2c3ccccc3CCc3cccc(c32)C1(O)C(F)(F)F (stereo not drawn),0,7,-4,29*,-1,-21
COc1ccccc1-c1cc(C(F)(F)F)nc(S(=O)(=O)CCCC(=O)N2CCOCC2)n1,0,8,-64,59*,5,26
COc1ccc(-c2nnc(-c3ccc(Br)o3)o2)cc1OC,0,0,10,-2,0,-10
SMILES,S1P3 agonist,HTR1A agonist,S1P1 ag-PAM,5HT1E antag,5HT1E ag,5HT1a antag
Cc1cc(C(=O)CSc2nnc(-c3ccccc3)n2Cc2ccc3c(c2)OCO3)c(C)n1C,0,-1,7,-4,1,1
COC(=O)c1cc(-c2c(C)oc3cc(O)ccc3c2=O)c(C)o1,0,51*,-28,1,0,0
COc1cc(CC(=O)NCc2ccc3c(c2)OCO3)cc(OC)c1OC,0,0,13,0,1,-2
Cc1cc(N2CCN(S(=O)(=O)c3ccc4c(c3)OCCO4)CC2)n2ncnc2n1,1,0,-35,25,1,-20
CCOC(=O)N1CCC(NC(=O)c2ccc(CS(=O)(=O)c3c(Cl)cccc3Cl)o2)CC1,1,0,5,-3,2,-3
Clc1ccc(-c2nc(NCCN3CCOCC3)c3ccccc3n2)cc1,-2,45*,-3,3,0,-9

# Source: PubChem BioAssay
